One block for each molecule: values may come before it.
Key:
5-HT1B receptor [1] = molecular target: T1, 5-HT1B receptor (Macaca mulatta, UniProt F6SFA9); assay: Binding selectivity PET study: blocking of [11C]P943 with GR127935; assay type: in vivo, Rhesus monkey
How it was run: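 About three hours later came a second scan with GR127935 2 mg/kg i.v. bolus given before the tracer. Dose was 5.4 ± 0.7 mCi at 6.3 ± 0.9 mCi/nmol. BPND = ROI/cerebellum ratio from 70-100 min, minus 1, in control and blocked scans.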

human 5-HT1B receptor = conditions: selectivity; cited from earlier work
5-HT1B = 5-HT1B (Homo sapiens, UniProt P28222); assay: NIMH Psychoactive Drug Screening Program binding; conditions: based on the in vitro data
5-HT1B receptor [2] = molecular target: T1, 5-HT1B receptor; assay: Baseline brain PET imaging with [11C]P943; assay type: in vivo, Rhesus monkey
How it was run: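 Rhesus monkeys (5-8 kg) were fasted overnight, given ketamine 10 mg/kg i.m. and glycopyrrolate, then kept on ~2% isoflurane and scanned on HRRT PET after a transmission scan. Tracer dose was 5-7 mCi. Bolus scan: one animal, 120 min list-mode acquisition. Bolus plus infusion scans: Kbol 150 min, four animals. BPND = mean ROI/cerebellum concentration over 70-100 min, minus 1.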

5-HT1B receptor [3] = molecular target: T1, 5-HT1B receptor; assay: Binding saturability PET study; assay type: in vivo, Rhesus monkey; conditions: high SA
How it was run: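 Self-block design: 2 anesthetized rhesus monkeys, each scanned on two days at high, medium and low specific activity by adding unlabeled test compound (12 scans). Dosing was 2 min i.v. bolus plus 118 min constant infusion, Kbol 150 min for high-SA scans. Net high SA at injection was 111.7 MBq/nmol. BPND = ROI/cerebellum equilibrium ratio over 70-100 min, minus 1.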

[4] = Mean of two monkeys, GR127935 2 mg/kg i.v.
[5] = Monkey#1, GR127935 2 mg/kg i.v.
[6] = Monkey#2, GR127935 2 mg/kg i.v.

T1 sequence (F6SFA9 1-390): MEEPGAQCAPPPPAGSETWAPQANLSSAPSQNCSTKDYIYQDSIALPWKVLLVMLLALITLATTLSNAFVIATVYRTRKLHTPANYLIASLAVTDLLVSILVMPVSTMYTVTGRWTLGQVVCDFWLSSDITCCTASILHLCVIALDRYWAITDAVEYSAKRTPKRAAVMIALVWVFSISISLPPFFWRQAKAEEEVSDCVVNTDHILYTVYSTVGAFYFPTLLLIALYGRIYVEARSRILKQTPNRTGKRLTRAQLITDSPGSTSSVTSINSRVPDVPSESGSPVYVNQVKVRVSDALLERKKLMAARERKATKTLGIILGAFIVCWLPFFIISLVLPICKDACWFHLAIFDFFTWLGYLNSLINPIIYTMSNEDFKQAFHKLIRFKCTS
5-HT1B, sequence (P28222 whole entry, species assumed): as the sequence (F6SFA9 1-390) above, with A20V, T35A, A45S, V105I, D198E, R301K, L337M counted along it

- %Reduction in BPND Caudate (5-HT1B receptor [1]; [4]): 62%
- %Reduction in BPND Cingulate (5-HT1B receptor [1]; [4]): 64%
- %Reduction in BPND Frontal (5-HT1B receptor [1]; [4]): 91%
- %Reduction in BPND Globus Pallidus (5-HT1B receptor [1]; [4]): 73%
- %Reduction in BPND Insula (5-HT1B receptor [1]; [4]): 53%
- %Reduction in BPND Occipital (5-HT1B receptor [1]; [4]): 95%
- %Reduction in BPND Putamen (5-HT1B receptor [1]; [4]): 40%
- %Reduction in BPND Thalamus (5-HT1B receptor [1]; [4]): 75%
- %Reduction in BPND Caudate (5-HT1B receptor [1]; [5]): 78%
- %Reduction in BPND Cingulate (5-HT1B receptor [1]; [5]): 66%
- %Reduction in BPND Frontal (5-HT1B receptor [1]; [5]): 84%
- %Reduction in BPND Globus Pallidus (5-HT1B receptor [1]; [5]): 80%
- %Reduction in BPND Insula (5-HT1B receptor [1]; [5]): 61%
- %Reduction in BPND Occipital (5-HT1B receptor [1]; [5]): 96%
- %Reduction in BPND Putamen (5-HT1B receptor [1]; [5]): 47%
- %Reduction in BPND Thalamus (5-HT1B receptor [1]; [5]): 76%
- %Reduction in BPND Caudate (5-HT1B receptor [1]; [6]): 45%
- %Reduction in BPND Cingulate (5-HT1B receptor [1]; [6]): 61%
- %Reduction in BPND Frontal (5-HT1B receptor [1]; [6]): 98%
- %Reduction in BPND Globus Pallidus (5-HT1B receptor [1]; [6]): 66%
- %Reduction in BPND Insula (5-HT1B receptor [1]; [6]): 45%
- %Reduction in BPND Occipital (5-HT1B receptor [1]; [6]): 94%
- %Reduction in BPND Putamen (5-HT1B receptor [1]; [6]): 33%
- %Reduction in BPND Thalamus (5-HT1B receptor [1]; [6]): 74%
- BPND frontal cortex after blockade (5-HT1B receptor [1]; after GR127935 2 mg/kg i.v.): 0.06
- BPND occipital after blockade (5-HT1B receptor [1]; after GR127935 2 mg/kg i.v.): 0.03
Structure (SMILES): COc1ccc(NC(=O)c2ccc(-c3ccc(-c4noc(C)n4)cc3C)cc2)cc1N1CCN(C)CC1 [GR127935]

- affinity for 5HT1B higher than for 5-HT1A receptors (5-HT1B): 50-100 times
Structure (SMILES): COC(C)(C)c1ccc(N2CC[C@@H](Cc3ccccc3N3CCN(C)CC3)C2=O)cc1 [P943, R-1-[4-(2-methoxy-isopropyl)-phenyl]-3-[2-(4-methyl-piperazin-1-yl)benzyl]-pyrrolidin-2-one]
- affinity for other 5-HT and non-5-HT receptors lower than for 5-HT1B (human 5-HT1B receptor): at least 100 fold

- time of peak uptake in most brain regions (5-HT1B receptor [2]; 2 hr baseline scan, bolus injection): 10 to 30 min
- time at which equilibrium was reached in the brain (5-HT1B receptor [2]; bolus plus infusion): ~70 min
- BPND frontal cortex, control scan (5-HT1B receptor [1]; before blockade, paired study): 0.49
- BPND occipital, control scan (5-HT1B receptor [1]; before blockade, paired study): 0.71
- BPND at high specific activity, globus pallidus (5-HT1B receptor [3]): 0.57
- BPND at high specific activity, occipital cortex (5-HT1B receptor [3]; highest value): 0.80
Structure (SMILES): COC(C)(C)c1ccc(N2CC[C@@H](Cc3ccccc3N3CCN(C)CC3)C2=O)cc1 [[^11C]P943, (R)-1-(4-(2-methoxypropan-2-yl)phenyl)-3-(2-(4-methylpiperazin-1-yl)benzyl)pyrrolidin-2-one]

Reference: PMC3780362 (Nuclear medicine and biology, 2009)
